In ChEMBL document CHEMBL1177714, “Online fluorescence enhancement assay for the acetylcholine binding protein with parallel mass spectrometric identification” (J Med Chem, 2010) one finds pKi data, which are given here for eleven molecules.

The nature of the test: Displacement of radioligand from AChBp by scintillation counting. In short, it runs like this: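 Lymnaea stagnalis AChBP (Ls-AChBP), expressed from baculovirus in Sf9 insect cells and purified from medium, 1.3 ng per well. Buffer (final): 1.4 mM KH2PO4, 4.3 mM Na2HPO4, 137.0 mM NaCl, 2.7 mM KCl, 20 mM Tris, 4% DMSO, 0.05% Tween 20, pH 7.4. Incubation was 60 min, then 3 h in the dark, with label-bead complexes counted. Full IC50 curves (n=3) were converted to pKi by Cheng-Prusoff.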

Consider `C(=C1/CCCN=C1c1cccnc1)/c1cc2ccccc2[nH]1`, for which the pKi (usually −log10 of the Ki, conventionally taken in molar units) is 8.71.

`C(=C1/CCCN=C1c1cccnc1)/c1ccccc1` [3-BENZYLIDENEANABASEINE] had a pKi of 7.13.

Molecule `COc1ccc(/C=C2\CCCN=C2c2cccnc2)cc1O` yielded a pKi of 8.46.

Consider `Br.NCCCCC(=O)c1cccnc1`, for which the pKi was found to be 6.09.

The molecule `CC(=O)Nc1ccc(/C=C2\CCCN=C2c2cccnc2)cc1` registered a pKi of 7.38.

In turn, `Clc1ccc(/C=C2\CCCN=C2c2cccnc2)cc1` displayed a pKi of 6.87.

`O=[N+]([O-])c1cccc(/C=C2\CCCN=C2c2cccnc2)c1` returned a pKi of 6.29.

In turn, `C(=C1/CCCN=C1c1cccnc1)/c1coc2ccccc12` registered a pKi of 7.

In turn, `Oc1ccc(/C=C2\CCCN=C2c2cccnc2)cc1` came in with a pKi of 8.55.

The molecule `CCN(CC)c1ccc(/C=C2\CCCN=C2c2cccnc2)c(O)c1` returned a pKi of 7.59.

With `COc1cc(/C=C2\CCCN=C2c2cccnc2)ccc1O`, the pKi is on record as 7.09.
